From ChEMBL document CHEMBL1142492 (J Med Chem, 2008)

Columns and labels:
[1] = biological target: SRSF protein kinase 2 (Homo sapiens) (UniProt P78362); assay: Inhibition of SRPK2 at 3 uM
[2] = biological target: Serine/threonine-protein kinase 16 (Homo sapiens) (UniProt O75716); assay: Inhibition of STK16 at 3 uM
[3] = biological target: Myosin light chain kinase family member 4 (Homo sapiens) (UniProt Q86YV6); assay: Inhibition of SgK085 at 3 uM
[4] = biological target: STE20-like serine/threonine-protein kinase (Homo sapiens) (UniProt Q9H2G2); assay: Inhibition of SLK at 3 uM
[5] = biological target: SRSF protein kinase 1 (Homo sapiens) (UniProt Q96SB4); assay: Inhibition of SRPK1 at 3 uM
[6] = biological target: Serine/threonine-protein kinase tousled-like 2 (Homo sapiens) (UniProt Q86UE8); assay: Inhibition of TLK2 at 3 uM
Sequence of Serine/threonine-protein kinase tousled-like 2 (Homo sapiens) (Q86UE8 whole entry, looked up): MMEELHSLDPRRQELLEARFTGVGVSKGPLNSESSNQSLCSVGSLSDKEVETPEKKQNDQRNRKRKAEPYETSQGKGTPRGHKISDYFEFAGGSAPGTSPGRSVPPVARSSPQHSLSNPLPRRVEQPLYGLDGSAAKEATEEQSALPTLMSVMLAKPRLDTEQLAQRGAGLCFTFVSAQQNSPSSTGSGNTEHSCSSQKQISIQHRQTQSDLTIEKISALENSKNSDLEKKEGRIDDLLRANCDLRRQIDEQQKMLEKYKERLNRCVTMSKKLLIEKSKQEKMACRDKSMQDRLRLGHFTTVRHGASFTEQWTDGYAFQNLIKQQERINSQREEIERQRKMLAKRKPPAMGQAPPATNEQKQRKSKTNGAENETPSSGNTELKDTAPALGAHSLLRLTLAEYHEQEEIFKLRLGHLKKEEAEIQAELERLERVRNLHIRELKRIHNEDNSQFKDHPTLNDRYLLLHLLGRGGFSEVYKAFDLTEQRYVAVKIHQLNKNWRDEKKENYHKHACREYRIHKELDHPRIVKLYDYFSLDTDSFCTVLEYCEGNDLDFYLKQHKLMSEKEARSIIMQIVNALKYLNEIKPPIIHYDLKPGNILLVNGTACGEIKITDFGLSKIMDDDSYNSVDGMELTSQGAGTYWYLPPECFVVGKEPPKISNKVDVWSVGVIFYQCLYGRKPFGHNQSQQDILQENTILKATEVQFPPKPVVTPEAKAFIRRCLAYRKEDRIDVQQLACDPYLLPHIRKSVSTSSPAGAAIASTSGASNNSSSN

[7] = biological target: Activated CDC42 kinase 1 (Homo sapiens) (UniProt Q07912); assay: Inhibition of TNK2 at 3 uM
[8] = biological target: Tyrosine-protein kinase Lck (Homo sapiens) (UniProt P06239); assay: Inhibition of LCK at 3 uM
[9] = biological target: Glycogen synthase kinase-3 alpha (Homo sapiens) (UniProt P49840); assay: Inhibition of GSK3A at 3 uM
[10] = biological target: Inhibitor of nuclear factor kappa-B kinase subunit alpha (Homo sapiens) (UniProt O15111); assay: Inhibition of IKK-alpha at 3 uM
[11] = biological target: Mitogen-activated protein kinase kinase kinase kinase 1 (Homo sapiens) (UniProt Q92918); assay: Inhibition of MAP4K1 at 3 uM
[12] = biological target: Mitogen-activated protein kinase kinase kinase kinase 3 (Homo sapiens) (UniProt Q8IVH8); assay: Inhibition of MAP4K3 at 3 uM
[13] = biological target: Serine/threonine-protein kinase MARK1 (Homo sapiens) (UniProt Q9P0L2); assay: Inhibition of MARK1 at 3 uM
[14] = biological target: Dual specificity mitogen-activated protein kinase kinase 3 (Homo sapiens) (UniProt P46734); assay: Inhibition of MEK3 at 3 uM
[15] = biological target: Dual specificity mitogen-activated protein kinase kinase 6 (Homo sapiens) (UniProt P52564); assay: Inhibition of MEK6 at 3 uM
[16] = biological target: Myosin light chain kinase, smooth muscle (Homo sapiens) (UniProt Q15746); assay: Inhibition of MLCK at 3 uM
[17] = biological target: Mitogen-activated protein kinase kinase kinase 9 (Homo sapiens) (UniProt P80192); assay: Inhibition of MLK1 at 3 uM
[18] = biological target: Serine/threonine-protein kinase 26 (Homo sapiens) (UniProt Q9P289); assay: Inhibition of MST4 at 3 uM
[19] = biological target: Myosin-IIIa (Homo sapiens) (UniProt Q8NEV4); assay: Inhibition of MYO3A at 3 uM
[20] = biological target: Serine/threonine-protein kinase Nek9 (Homo sapiens) (UniProt Q8TD19); assay: Inhibition of NEK9 at 3 uM
Sequence of Serine/threonine-protein kinase Nek9 (Homo sapiens) (Q8TD19 whole entry): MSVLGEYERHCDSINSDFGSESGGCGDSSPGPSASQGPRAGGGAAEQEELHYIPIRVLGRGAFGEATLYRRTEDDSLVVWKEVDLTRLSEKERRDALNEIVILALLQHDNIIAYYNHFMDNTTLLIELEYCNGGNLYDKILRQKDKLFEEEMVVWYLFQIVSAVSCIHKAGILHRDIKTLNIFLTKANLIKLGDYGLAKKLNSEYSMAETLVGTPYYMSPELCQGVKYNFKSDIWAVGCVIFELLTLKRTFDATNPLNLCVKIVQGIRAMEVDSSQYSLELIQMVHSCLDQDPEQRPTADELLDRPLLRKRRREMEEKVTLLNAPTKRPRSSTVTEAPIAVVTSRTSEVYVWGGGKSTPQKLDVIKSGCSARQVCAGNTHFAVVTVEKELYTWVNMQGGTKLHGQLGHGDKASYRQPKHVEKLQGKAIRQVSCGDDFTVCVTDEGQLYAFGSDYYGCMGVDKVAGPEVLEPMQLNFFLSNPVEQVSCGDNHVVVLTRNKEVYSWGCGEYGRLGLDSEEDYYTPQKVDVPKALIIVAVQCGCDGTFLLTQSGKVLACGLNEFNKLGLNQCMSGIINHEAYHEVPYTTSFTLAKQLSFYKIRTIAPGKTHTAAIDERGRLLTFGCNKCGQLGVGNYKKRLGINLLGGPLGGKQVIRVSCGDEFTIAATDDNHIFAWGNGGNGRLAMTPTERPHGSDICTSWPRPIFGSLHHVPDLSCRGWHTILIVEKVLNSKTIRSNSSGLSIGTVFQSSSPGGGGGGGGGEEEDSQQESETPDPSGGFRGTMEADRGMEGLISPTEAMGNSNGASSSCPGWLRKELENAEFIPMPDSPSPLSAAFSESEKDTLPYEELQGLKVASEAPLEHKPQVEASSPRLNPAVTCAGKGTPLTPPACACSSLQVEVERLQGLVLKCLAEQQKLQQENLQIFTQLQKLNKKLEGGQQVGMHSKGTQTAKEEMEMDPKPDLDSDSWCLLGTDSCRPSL

[21] = biological target: Cyclin-dependent kinase 17 (Homo sapiens) (UniProt Q00537); assay: Inhibition of PCTK2 at 3 uM
Sequence of Cyclin-dependent kinase 17 (Homo sapiens) (Q00537 whole entry, looked up): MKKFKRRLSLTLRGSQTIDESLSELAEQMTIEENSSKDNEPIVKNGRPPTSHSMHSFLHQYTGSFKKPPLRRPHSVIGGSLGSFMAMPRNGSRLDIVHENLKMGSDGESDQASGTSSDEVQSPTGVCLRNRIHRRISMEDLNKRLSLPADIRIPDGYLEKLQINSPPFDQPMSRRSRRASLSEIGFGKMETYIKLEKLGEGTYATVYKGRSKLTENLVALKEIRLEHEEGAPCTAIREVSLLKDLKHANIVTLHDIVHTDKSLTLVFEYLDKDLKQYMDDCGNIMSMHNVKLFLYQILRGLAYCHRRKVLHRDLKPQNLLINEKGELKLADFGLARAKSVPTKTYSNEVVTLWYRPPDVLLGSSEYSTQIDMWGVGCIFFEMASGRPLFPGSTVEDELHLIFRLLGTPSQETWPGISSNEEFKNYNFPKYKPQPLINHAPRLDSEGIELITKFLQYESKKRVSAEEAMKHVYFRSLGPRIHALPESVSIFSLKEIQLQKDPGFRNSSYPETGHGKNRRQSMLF

[22] = biological target: Protein kinase C eta type (Homo sapiens) (UniProt P24723); assay: Inhibition of PRKCH at 3 uM
Sequence of Protein kinase C eta type (Homo sapiens) (P24723 whole entry): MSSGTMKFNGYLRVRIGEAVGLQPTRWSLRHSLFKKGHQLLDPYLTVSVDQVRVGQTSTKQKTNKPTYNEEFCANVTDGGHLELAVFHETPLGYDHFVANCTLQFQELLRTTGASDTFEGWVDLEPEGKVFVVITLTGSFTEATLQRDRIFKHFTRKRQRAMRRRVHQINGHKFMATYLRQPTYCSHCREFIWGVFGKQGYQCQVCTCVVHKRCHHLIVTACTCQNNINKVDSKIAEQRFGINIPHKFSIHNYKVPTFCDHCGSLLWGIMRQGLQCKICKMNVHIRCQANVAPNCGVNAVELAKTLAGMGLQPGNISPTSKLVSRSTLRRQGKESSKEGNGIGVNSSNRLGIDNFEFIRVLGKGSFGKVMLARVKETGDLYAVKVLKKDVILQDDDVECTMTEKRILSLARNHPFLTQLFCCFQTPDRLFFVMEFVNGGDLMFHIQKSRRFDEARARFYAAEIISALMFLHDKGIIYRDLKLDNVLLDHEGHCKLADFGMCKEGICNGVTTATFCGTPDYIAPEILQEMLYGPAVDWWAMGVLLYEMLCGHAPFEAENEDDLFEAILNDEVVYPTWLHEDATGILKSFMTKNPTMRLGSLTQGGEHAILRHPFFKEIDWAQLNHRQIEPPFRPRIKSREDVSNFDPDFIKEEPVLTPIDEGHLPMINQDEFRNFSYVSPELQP

[23] = biological target: Proto-oncogene tyrosine-protein kinase receptor Ret (Homo sapiens) (UniProt P07949); assay: Inhibition of RET at 3 uM
[24] = system: Proto-oncogene tyrosine-protein kinase receptor Ret (Homo sapiens), P07949 [V804L]; assay: Inhibition of RET V804L mutant at 3 uM
[25] = biological target: Cyclin-dependent kinase 15 (Homo sapiens) (UniProt Q96Q40); assay: Inhibition of PFTAIRE2 at 3 uM
[26] = biological target: Phosphatidylinositol 4,5-bisphosphate 3-kinase catalytic subunit alpha isoform (Homo sapiens) (UniProt P42336); assay: Inhibition of PIK3CA at 3 uM
[27] = biological target: Adenosine receptor A3 (Homo sapiens) (UniProt P0DMS8); assay: Inhibition of human adenosine A3 receptor at 3 uM
How it was run: (§1)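 Counter-screen binding/enzyme panel at single 3 μM, n=2; results as percent inhibition. Species per target as listed (rat NMDA, GABAA sites; human receptors, transporters; rabbit ACE).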

[28] = biological target: Type-1 angiotensin II receptor (Homo sapiens) (UniProt P30556); assay: Inhibition of human AT1 receptor at 3 uM; how it was run: as §1
Sequence of Type-1 angiotensin II receptor (Homo sapiens) (P30556 whole entry): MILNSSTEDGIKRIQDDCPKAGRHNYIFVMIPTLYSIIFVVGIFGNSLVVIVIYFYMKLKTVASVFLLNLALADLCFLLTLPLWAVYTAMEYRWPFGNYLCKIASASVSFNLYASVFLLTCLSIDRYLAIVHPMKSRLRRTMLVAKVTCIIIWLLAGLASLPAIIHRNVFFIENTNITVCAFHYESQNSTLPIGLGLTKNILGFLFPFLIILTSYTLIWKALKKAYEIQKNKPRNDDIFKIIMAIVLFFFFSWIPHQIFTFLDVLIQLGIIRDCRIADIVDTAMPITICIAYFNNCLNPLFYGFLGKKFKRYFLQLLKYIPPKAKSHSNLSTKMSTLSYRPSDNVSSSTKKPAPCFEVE

[29] = biological target: D(1A) dopamine receptor (Homo sapiens) (UniProt P21728); assay: Inhibition of human dopamine D1 receptor at 3 uM
Sequence of D(1A) dopamine receptor (Homo sapiens) (P21728 whole entry): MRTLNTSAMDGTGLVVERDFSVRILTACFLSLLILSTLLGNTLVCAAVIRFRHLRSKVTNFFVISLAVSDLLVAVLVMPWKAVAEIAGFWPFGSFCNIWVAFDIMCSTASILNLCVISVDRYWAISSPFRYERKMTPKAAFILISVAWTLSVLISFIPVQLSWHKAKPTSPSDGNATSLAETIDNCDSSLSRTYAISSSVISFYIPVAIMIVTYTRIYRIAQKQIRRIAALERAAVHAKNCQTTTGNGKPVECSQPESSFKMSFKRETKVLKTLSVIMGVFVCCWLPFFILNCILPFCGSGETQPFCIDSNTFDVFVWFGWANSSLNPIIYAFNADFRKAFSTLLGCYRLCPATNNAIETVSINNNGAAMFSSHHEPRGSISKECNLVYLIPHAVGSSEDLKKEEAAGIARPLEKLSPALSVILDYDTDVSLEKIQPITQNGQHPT

[30] = biological target: Endothelin-1 receptor (Homo sapiens) (UniProt P25101); assay: Inhibition of human endothelin ETA receptor at 3 uM; how it was run: as §1
[31] = biological target: Glutamate NMDA receptor (Rattus norvegicus) (UniProt P35439+Q00959+Q00960+Q00961+Q62645+Q8VHN2+Q9R1M7); assay: Displacement of phencyclidine from rat NMDA receptor at 3 uM; format: protein-complex assay; how it was run: as §1
[32] = biological target: Cyclin-dependent kinase 11A (Homo sapiens) (UniProt Q9UQ88); assay: Inhibition of CDC2L2 at 3 uM
[33] = biological target: Cyclin-dependent kinase 3 (Homo sapiens) (UniProt Q00526); assay: Inhibition of CDK3 at 3 uM
[34] = biological target: Cyclin-dependent kinase 7 (Homo sapiens) (UniProt P50613); assay: Inhibition of CDK7 at 3 uM
[35] = system: Tyrosine-protein kinase ABL1 (Homo sapiens), P00519 [Y253F]; assay: Inhibition of ABL1 Y253F mutant at 3 uM
[36] = biological target: ALK tyrosine kinase receptor (Homo sapiens) (UniProt Q9UM73); assay: Inhibition of ALK at 3 uM
[37] = biological target: Ankyrin repeat and protein kinase domain-containing protein 1 (Homo sapiens) (UniProt Q8NFD2); assay: Inhibition of ANKK1 at 3 uM
Sequence of Ankyrin repeat and protein kinase domain-containing protein 1 (Homo sapiens) (Q8NFD2 whole entry, the tested form may be a part): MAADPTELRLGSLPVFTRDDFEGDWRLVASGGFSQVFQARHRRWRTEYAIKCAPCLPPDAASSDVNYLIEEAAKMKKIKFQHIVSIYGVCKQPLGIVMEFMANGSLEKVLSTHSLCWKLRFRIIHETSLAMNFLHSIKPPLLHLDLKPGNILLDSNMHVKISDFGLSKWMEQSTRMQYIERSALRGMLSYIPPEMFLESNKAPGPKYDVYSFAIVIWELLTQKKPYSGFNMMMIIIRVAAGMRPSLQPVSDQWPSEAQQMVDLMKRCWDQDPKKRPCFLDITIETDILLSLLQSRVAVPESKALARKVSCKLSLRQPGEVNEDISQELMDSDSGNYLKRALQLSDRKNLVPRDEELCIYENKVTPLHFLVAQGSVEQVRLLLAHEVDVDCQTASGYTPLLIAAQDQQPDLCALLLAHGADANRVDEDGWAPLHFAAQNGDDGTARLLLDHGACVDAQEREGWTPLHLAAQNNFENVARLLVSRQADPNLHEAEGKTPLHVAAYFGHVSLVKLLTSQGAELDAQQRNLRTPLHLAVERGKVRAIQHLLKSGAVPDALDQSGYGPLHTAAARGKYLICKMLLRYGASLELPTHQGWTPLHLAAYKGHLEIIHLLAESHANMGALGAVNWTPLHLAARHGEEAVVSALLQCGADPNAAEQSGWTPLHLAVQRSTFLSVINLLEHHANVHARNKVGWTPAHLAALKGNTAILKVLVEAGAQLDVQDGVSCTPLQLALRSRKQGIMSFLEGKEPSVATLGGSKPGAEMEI

[38] = biological target: 5-hydroxytryptamine receptor 1A (Homo sapiens) (UniProt P08908); assay: Inhibition of human 5HT1A receptor at 3 uM; how it was run: as §1
Sequence of 5-hydroxytryptamine receptor 1A (Homo sapiens) (P08908 whole entry): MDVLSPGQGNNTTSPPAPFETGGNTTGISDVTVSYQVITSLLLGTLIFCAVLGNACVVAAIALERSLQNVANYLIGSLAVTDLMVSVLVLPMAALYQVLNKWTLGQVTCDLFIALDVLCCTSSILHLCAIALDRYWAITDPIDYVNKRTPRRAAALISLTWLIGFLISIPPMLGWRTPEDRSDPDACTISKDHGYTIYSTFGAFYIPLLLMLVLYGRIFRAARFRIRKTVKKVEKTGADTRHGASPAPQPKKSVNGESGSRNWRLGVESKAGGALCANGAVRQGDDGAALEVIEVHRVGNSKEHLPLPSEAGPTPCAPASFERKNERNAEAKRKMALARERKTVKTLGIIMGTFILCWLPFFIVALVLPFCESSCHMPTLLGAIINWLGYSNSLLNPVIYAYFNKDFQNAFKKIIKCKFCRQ

[39] = biological target: Substance-P receptor (Homo sapiens) (UniProt P25103); assay: Inhibition of human NK1 receptor at 3 uM; how it was run: as §1
[40] = biological target: Macrophage colony-stimulating factor 1 receptor (Homo sapiens) (UniProt P07333); assay: Inhibition of CSF1R at 3 uM
[41] = biological target: Death-associated protein kinase 2 (Homo sapiens) (UniProt Q9UIK4); assay: Inhibition of DAPK2 at 3 uM
[42] = biological target: Epidermal growth factor receptor (Homo sapiens) (UniProt P00533); assay: Inhibition of EGFR at 3 uM
How it was run: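 Single-concentration kinase panel scoring: each value is the percentage of enzyme activity remaining relative to a DMSO-only control. An activity statistically indistinct from DMSO control was scored "no hit".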

[43] = biological target: Epidermal growth factor receptor (Homo sapiens) (UniProt P04626+P00533+Q15303+P21860); assay: Inhibition of EGFR L747-E749del,A750P mutant at 3 uM; format: protein assay
[44] = species: Homo sapiens; conditions: 3 uM
[45] = species: Mus musculus; conditions: 3 uM

Structure (SMILES): CN(C)CCOc1cc(-c2cn[nH]c2)ccc1NC(=O)C1COc2ccccc2O1 (stereo not given) [SR-3677]
- inhibition [1]: < 10%
- inhibition [2]: < 10%
- inhibition [3]: < 10%
- inhibition [4]: < 10%
- inhibition [5]: < 10%
- inhibition [6]: < 10%
- inhibition [7]: < 10%
- inhibition [8]: < 10%
- inhibition [9]: < 10%
- inhibition [10]: < 10%
- inhibition [11]: < 10%
- inhibition [12]: < 10%
- inhibition [13]: < 10%
- inhibition [14]: < 10%
- inhibition [15]: < 10%
- inhibition [16]: < 10%
- inhibition [17]: < 10%
- inhibition [18]: < 10%
- inhibition [19]: < 10%
- inhibition [20]: < 10%
- inhibition [21]: < 10%
- inhibition [22]: < 10%
- inhibition [23]: < 10%
- inhibition [24]: < 10%
- inhibition [25]: < 10%
- inhibition [26]: < 10%
- inhibition [27]: -4%
- inhibition [28]: -1%
- inhibition [29]: 17%
- inhibition [30]: 1%
- inhibition [31]: -2%
- inhibition [32]: < 10%
- inhibition [33]: < 10%
- inhibition [34]: < 10%
- inhibition [35]: < 10%
- inhibition [36]: < 10%
- inhibition [37]: < 10%
- inhibition [38]: 6%
- inhibition [39]: -6%
- inhibition [40]: < 10%
- inhibition [41]: < 10%
- inhibition [42]: < 10%
- inhibition [43]: < 10%
- inhibition [44]: 4%
- inhibition [45]: -2%
